Screens from PubChem.
Sampled rows, rich in hits. Any-hit rate of the full collection: about 2.1%.
APOBEC3G inh: blocks human APOBEC3G single-stranded DNA deamination; Q9HC16; hit rate 0.28% among 330,000; inhibition, % at 20 µM; recombinant A3G, ssDNA deamination FAM/TAMRA fluorescence;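 active means inhibition of at least 40% at 20 µM, with no more than 30% in the related APOBEC3A deaminase screen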
A3A deaminase: blocks human APOBEC3A ssDNA deamination | P31941 | recombinant A3A, FAM/TAMRA ssDNA deamination fluorescence | inhibition, % at 20 µM | hit rate 0.41% among 330,000 | AID 493011;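 active means at least 40% inhibition at 20 µM here, with at most 30% in a related deaminase screen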
ASAP1 GAP inh: blocks human ASAP1-stimulated Arf1 GTP hydrolysis; Q9ULH1; GDP FP detection; inhibition, % at 16.5 µM; hit rate 0.19% among 360,000; in the data active means inhibition above about 25%
Target sequence (Q9ULH1 325-724 limits assumed): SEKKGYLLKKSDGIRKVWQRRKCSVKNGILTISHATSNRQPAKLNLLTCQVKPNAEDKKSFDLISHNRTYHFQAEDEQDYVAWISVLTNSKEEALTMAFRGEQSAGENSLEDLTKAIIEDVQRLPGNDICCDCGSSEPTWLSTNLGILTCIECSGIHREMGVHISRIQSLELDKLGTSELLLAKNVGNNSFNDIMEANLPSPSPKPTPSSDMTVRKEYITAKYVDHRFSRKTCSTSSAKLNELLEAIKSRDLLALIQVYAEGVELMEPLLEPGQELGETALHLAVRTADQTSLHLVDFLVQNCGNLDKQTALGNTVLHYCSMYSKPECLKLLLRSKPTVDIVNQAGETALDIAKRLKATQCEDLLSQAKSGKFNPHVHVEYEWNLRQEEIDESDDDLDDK
C2C12 statin: suppressors of simvastatin-induced myotoxicity in C2C12 myotubes | ATP luminescence, 48 h; scaled: DMSO 0, geranylgeraniol control 100 | hit rate 0.78% among 330,000 | rescue of ATP level, % at 7.49 µM;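 active means mean ATP rescue above about 67%, or every replicate alone reaching that limit, limit read from the data, passing the limit was not always enough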;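 further: myotubes were challenged with 10 µM simvastatin during compound exposure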
ARFGAP1 inh: inhibits rat ARF GTPase activating protein 1 | Q62848 | Arfgap1-stimulated ARF1 GTP hydrolysis, GDP FP detection | AID 651572 | hit rate 0.26% among 360,000 | inhibition, % at 16.5 µM;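 active means inhibition above a per-plate limit, mean inhibition of low control wells plus 3 SD, cut at about 25% in these data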
Target sequence (Q62848 1-136 limits assumed): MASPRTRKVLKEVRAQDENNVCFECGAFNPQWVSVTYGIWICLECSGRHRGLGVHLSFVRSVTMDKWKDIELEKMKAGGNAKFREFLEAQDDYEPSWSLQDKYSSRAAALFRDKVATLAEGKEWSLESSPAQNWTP
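System: truncated rat Arfgap1 GAP domain / Benchmarks: high control wells lacking Arfgap1, low control full reaction with DMSO / Times: compound-enzyme preincubation 20 min, reaction 120 min, detection 60 min, 25 °C / Repeats: one replicate per compound / Also added: human ARF1(Δ1-17)-GTP substrate / Measured by: Tracer-displacement fluorescence polarization with EDTA stop, 620/688 nm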
SUMO Mot1 rescue: SUMOylation pathway inhibition by Mot1-301 growth rescue; S. cerevisiae Mot1-301 growth rescue, ATP luminescence, 38.5C; percent above DMSO median, 100 means doubled; growth rescue, % at 18.8 µM; hit rate 1% among 320,000; AID 2716;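 active means every valid replicate shows activation above 250% relative to neutral control wells; inactive means the rest, any valid replicate at or below 250%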
A number is an active result; – = inactive; · = no result shown.

SMILES	APOBEC3G inh	A3A deaminase	ASAP1 GAP inh	C2C12 statin	ARFGAP1 inh	SUMO Mot1 rescue
COc1cc(NC(=O)Cc2cccs2)ccc1-n1cnnn1	–	–	–	94	–	–
CCCn1c(-c2cccnc2Cl)nc2cc(Cl)c(Cl)cc21	–	–	–	72	–	–
CC(=O)c1ccc(NC(=O)c2ccc(CNc3c(N4CCCC4)c(=O)c3=O)cc2)cc1	–	–	–	·	–	–
CC(=O)SC(C[N+](=O)[O-])c1cn(C(C)=O)c2ccccc12 (stereo not given)	–	–	–	·	–	404
CC(=O)Nc1ccc(Oc2nc(-c3ccccn3)nc3ccccc23)cc1	–	–	–	·	–	–
COc1ccccc1-c1ccc2c(c1)[C@@H]1[C@@H](CCN1S(=O)(=O)c1cccc(C)c1)[C@H](CO)N2	·	·	·	–	·	·
CNC[C@H]1OCCCC[C@H](C)Oc2ccc(NC(=O)c3ccncc3)cc2C(=O)N([C@H](C)CO)C[C@@H]1C	·	·	·	–	·	·
COc1cccc(S(=O)(=O)N(C)C[C@H]2OCc3ccccc3-c3c(n(C)c4ccccc34)C(=O)N([C@H](C)CO)C[C@H]2C)c1	·	·	·	80	·	·
O=C(COc1ccc(Cl)cc1)Nc1nnc(S(=O)(=O)N2CCCCCC2)s1	–	–	–	77	–	–
CCN(c1ccc(OC)cc1)S(=O)(=O)c1csc(C(N)=O)c1	–	–	–	–	–	275.0
CSC(=S)N/N=C/c1ccccc1	–	–	–	87	–	–
COCC(=O)N1C[C@H](C)[C@@H](OC)CN(C)C(=O)c2ccc(NS(C)(=O)=O)cc2OC[C@@H]1C	·	·	·	–	·	·
CN[C@H](CC(=O)O)C(=O)O	–	–	–	–	–	307
Cc1ccccc1NC(=O)c1ccc2c(c1)C(=O)N(CC(C)C)C2=O	–	–	–	–	–	–
Cc1cc(C)n2c(SCC(=O)NC3CCCC(C)C3C)nnc2n1 (stereo not given)	–	–	–	·	–	–
CC(=O)Nc1cccc(Oc2nc(-c3ccccn3)nc3ccccc23)c1	–	–	–	·	–	531.9
COc1ccccc1N(CC(=O)NC(C)(C)C)C(=O)Cn1nnc(-c2ccc(C)o2)n1	–	–	–	–	–	–
CCOC(=O)c1[nH]c(C)c(C(=O)NCC2CCCO2)c1C (stereo not given)	–	–	–	75	–	–
O=S(=O)(c1ccc(S(=O)(=O)N(Cc2ccco2)Cc2ccccc2Cl)cc1)N1CCCC1	–	–	–	93.5	–	–
COc1ccc(-c2ccc3c(c2)[C@@H]2[C@@H](CCN2S(=O)(=O)c2ccccc2F)[C@H](CO)N3C)cc1	·	·	·	–	·	·
CCSC1=N/C(=C\c2ccc3c(c2)OCO3)C(=O)S1	–	–	–	97.1	–	–
COc1ccc(N2C(=O)CCC(C(=O)NCCN3CCOCC3)C2c2ccc(OC)c(OC)c2)cc1 (stereo not given)	·	·	–	·	–	·
CC1(C)CNC(=O)c2sc(NC(=O)CN3CCOCC3)nc2C1	–	–	–	108	–	–
C[C@@H]1CN([C@H](C)CO)C(=O)CCCn2cc(nn2)CO[C@H]1CN(C)Cc1ccncc1	·	·	·	–	·	·
C[C@H]1CN([C@@H](C)CO)C(=O)c2cccc(NC(=O)Nc3ccc4c(c3)OCO4)c2O[C@@H]1CN(C)CC1CCCCC1	·	·	·	86	·	·
SMILES	APOBEC3G inh	A3A deaminase	ASAP1 GAP inh	C2C12 statin	ARFGAP1 inh	SUMO Mot1 rescue
COC(=O)C1CCN(C(=O)CSc2nnc(-c3ccncc3)o2)CC1	–	–	–	·	–	312
CCOC(=O)CN1C(=O)S/C(=C/c2ccc(OC)c([N+](=O)[O-])c2)C1=O	–	–	–	113	–	–
Cc1ccc(OCc2nnc(SCC(=O)Nc3ccc(N4CCOCC4)cc3)o2)cc1	–	–	–	–	–	–
O=C(NCc1ccc(F)cc1)c1cccs1	–	–	–	–	–	318
Cc1nc(C)c(C(=O)C2=C(O)C(=O)N(CCCn3ccnc3)C2c2ccc(Cl)cc2)s1 (stereo not given)	–	–	–	127.9	–	–
C=CCn1c(=O)c(C(=O)Nc2cccnc2)c(O)c2ccccc21	–	–	–	96	–	–
O=C1OCCN1N1CCOC1=O	·	·	–	113	–	·
Cc1ccc(-c2nnn(CC(=O)N(CCCO)C(C(=O)NC3CCCC3)c3ccc(Cl)cc3)n2)o1 (stereo not given)	–	–	–	80	–	–
CC(C)(C)S(=O)(=O)c1ccc(S(=O)(=O)C(C)(C)C)s1	–	–	·	·	·	949
C[N+]1(C)CCC(OC(=O)C(O)(c2ccccc2)C2CCCC2)C1 (stereo not given)	–	–	–	–	–	373
COc1ccc(CNC(=O)CN(Cc2ccc(OC)cc2)C(=O)CCC(=O)Nc2nccs2)cc1	–	–	–	–	–	–
CCN(c1ccccc1)S(=O)(=O)c1csc(C(N)=O)c1	–	–	–	–	–	–
CC(Oc1ccc(Cl)cc1Cl)c1nc(-c2ccc(NC(=O)c3cccnc3)cc2)no1 (stereo not given)	–	–	–	–	–	–
O=C(CN1CCCCC1)Nc1ccc(C(F)(F)F)cc1Cl	–	–	–	91	–	–
O=C1NN=C(c2ccc(Cl)cc2)CC1c1cccc(Cl)c1 (stereo not given)	–	–	–	137	–	–
C[C@H](CO)N1C[C@H](C)[C@@H](CN(C)S(=O)(=O)c2ccc(F)cc2)Oc2ccc(NC(=O)Cc3cn(C)c4ccccc34)cc2CC1=O	·	·	·	102	·	·
COC(=O)c1cccc(N(C(=O)c2cnccn2)C(C(=O)NCc2ccccc2)c2ccco2)c1 (stereo not given)	–	–	–	·	–	321.8
COc1ccc(Cl)cc1NC(=S)N1CCN(C(=O)c2ccco2)CC1	–	–	–	–	39.4	357.0
COCCn1c(CCc2ccccc2)n[nH]c1=S	–	–	–	·	–	–
CCN(CC)S(=O)(=O)c1cccc(C(=O)Nc2ccc3c(c2)OCO3)c1	–	–	–	·	–	–
C[C@@H]1CN([C@H](C)CO)C(=O)c2cc(NC(=O)Cc3ccccc3)ccc2O[C@@H](C)CCCCO[C@@H]1CN(C)C(=O)C1CCCCC1	·	·	·	–	·	·
CN(C)CCCNC(=O)C[C@H]1CC[C@H]2[C@@H](COc3ccc(NC(=O)c4ccccc4F)cc3C(=O)N2C)O1	·	·	·	–	·	·
COc1ccc(C(=O)NCC(=O)N2CCC(C)CC2)cc1OC	–	–	–	90	–	–
C[C@H](CO)N1C[C@H](C)[C@H](CN(C)C)OCCCC[C@H](C)Oc2ccc(NS(=O)(=O)c3ccc(F)cc3)cc2C1=O	·	·	·	–	·	·
COc1ccccc1C(=O)Nc1ccc2c(c1)OC[C@@H](C)NC[C@@H](C)[C@@H](OC)CN(C)C2=O	·	·	·	–	·	·
C[C@@H]1CN([C@H](C)CO)C(=O)c2cc(-c3cncnc3)cnc2O[C@H]1CN(C)C(=O)Cc1ccccn1	·	·	·	–	·	·
Cc1ccc2[nH]c(C(F)(F)F)cc(=O)c2c1	–	–	–	–	–	342.5
CCOc1ccccc1Nc1ncnc2ccccc12	–	–	–	86	–	–
COc1ccc(NC(C)=O)cc1NC(=O)CSc1nc2ncccc2[nH]1	–	–	–	–	–	330.6
